From ChEMBL document CHEMBL5653631, “A Potent and Selective ULK1 Inhibitor Suppresses Autophagy and Sensitizes Cancer Cells to Nutrient Stress” (iScience, 2018) come the findings set out here.

Assay [1] addresses Serine/threonine-protein kinase ATR (Homo sapiens) (UniProt Q13535). The experiment in a line: Inhibition of human recombinant ATR at 40 nM in presence of ATP by radiometric assay relative to control. Summed up:
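Panel of 327 recombinant human kinases, each assayed in vitro by radiometric activity assay in duplicate at a single inhibitor concentration per compound, chosen with reference to its ULK1 inhibition. Activity remaining was expressed as percent of vehicle control, and percent inhibition was calculated as 100 minus percent activity remaining.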

The target in assay [2] is T1, NUAK family SNF1-like kinase 1 (Homo sapiens) (UniProt O60285).
T1 sequence (whole entry): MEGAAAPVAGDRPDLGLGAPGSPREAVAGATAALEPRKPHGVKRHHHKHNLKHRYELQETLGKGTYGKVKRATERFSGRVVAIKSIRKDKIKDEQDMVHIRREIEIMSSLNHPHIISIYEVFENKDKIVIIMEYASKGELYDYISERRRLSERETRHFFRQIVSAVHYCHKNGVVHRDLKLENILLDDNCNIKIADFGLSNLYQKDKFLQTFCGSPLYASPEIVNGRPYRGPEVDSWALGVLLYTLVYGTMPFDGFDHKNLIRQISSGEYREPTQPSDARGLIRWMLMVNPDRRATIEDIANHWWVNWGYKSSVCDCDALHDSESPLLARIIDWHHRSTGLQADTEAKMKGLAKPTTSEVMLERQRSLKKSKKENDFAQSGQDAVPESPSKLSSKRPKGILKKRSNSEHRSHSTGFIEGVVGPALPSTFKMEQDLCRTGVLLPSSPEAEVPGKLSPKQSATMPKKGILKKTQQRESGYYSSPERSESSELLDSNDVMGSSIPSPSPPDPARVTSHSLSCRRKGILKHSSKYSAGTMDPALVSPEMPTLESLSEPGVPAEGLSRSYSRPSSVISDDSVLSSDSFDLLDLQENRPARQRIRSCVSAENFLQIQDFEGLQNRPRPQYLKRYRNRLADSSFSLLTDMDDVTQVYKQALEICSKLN
The experiment in a line: Inhibition of human recombinant NuaK1 at 40 nM related to control ULK1.

The target in assay [3] is BDNF/NT-3 growth factors receptor (Homo sapiens) (UniProt Q16620). The experiment in a line: Inhibition of human recombinant TRKB at 500 nM in presence of ATP by radiometric assay relative to control.
Assay [4] addresses T2, Serine/threonine-protein kinase BRSK1 (Homo sapiens) (UniProt Q8TDC3).
T2 sequence (whole entry): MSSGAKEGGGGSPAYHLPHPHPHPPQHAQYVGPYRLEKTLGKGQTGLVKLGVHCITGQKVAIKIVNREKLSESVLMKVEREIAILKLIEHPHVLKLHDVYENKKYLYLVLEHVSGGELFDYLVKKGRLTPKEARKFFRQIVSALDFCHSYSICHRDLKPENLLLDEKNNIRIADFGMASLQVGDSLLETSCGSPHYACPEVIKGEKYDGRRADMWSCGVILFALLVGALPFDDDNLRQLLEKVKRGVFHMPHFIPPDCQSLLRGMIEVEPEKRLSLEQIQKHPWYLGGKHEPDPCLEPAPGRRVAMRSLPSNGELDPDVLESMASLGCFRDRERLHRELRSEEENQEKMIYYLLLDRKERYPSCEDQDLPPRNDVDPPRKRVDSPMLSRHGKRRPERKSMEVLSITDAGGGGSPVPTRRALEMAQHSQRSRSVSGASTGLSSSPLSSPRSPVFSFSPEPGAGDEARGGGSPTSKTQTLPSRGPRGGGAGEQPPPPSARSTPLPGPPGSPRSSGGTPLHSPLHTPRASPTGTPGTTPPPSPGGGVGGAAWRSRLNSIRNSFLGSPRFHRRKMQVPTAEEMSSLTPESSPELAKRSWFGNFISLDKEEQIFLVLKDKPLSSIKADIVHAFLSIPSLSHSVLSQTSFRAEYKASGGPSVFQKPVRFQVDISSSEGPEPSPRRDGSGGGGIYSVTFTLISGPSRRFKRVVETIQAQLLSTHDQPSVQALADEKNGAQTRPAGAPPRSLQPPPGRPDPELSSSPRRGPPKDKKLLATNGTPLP
The assay can be described thus: Inhibition of human recombinant BRSK1 at 15 nM in presence of ATP by radiometric assay relative to control. Summed up:
(§1)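 Part of a radiometric in vitro activity panel of 327 recombinant human kinases. Each kinase was tested in duplicate at one inhibitor concentration. Activity remaining was expressed as a percentage of the vehicle control, and percent inhibition was taken as 100 minus that value.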

In assay [5] the target is T3, MAP kinase-activated protein kinase 5 (Homo sapiens) (UniProt Q8IW41).
T3 sequence (whole entry): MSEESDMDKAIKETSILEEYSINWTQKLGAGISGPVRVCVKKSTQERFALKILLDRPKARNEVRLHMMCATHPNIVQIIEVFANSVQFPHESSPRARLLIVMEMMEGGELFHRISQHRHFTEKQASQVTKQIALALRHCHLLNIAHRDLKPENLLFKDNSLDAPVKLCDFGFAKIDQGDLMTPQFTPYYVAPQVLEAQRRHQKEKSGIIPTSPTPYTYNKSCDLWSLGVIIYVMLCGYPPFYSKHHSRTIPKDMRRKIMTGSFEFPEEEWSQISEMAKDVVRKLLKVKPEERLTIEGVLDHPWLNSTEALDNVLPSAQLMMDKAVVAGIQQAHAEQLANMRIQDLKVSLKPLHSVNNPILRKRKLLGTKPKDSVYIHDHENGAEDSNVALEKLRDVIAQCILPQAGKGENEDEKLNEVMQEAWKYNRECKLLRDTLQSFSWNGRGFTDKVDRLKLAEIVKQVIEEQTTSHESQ
The experiment in a line: Inhibition of human recombinant MAPKAPK5 at 15 nM in presence of ATP by radiometric assay relative to control.

For assay [6], the target named is Protein-tyrosine kinase 6 (Homo sapiens) (UniProt Q13882). The experiment in a line: Inhibition of human recombinant BRK at 15 nM in presence of ATP by radiometric assay relative to control. The method, boiled down: as §1
The target in assay [7] is Calcium/calmodulin-dependent protein kinase type 1 (Homo sapiens) (UniProt Q14012). The assay can be described thus: Inhibition of human recombinant CaMK1a at 15 nM in presence of ATP by radiometric assay relative to control.
Calcium/calmodulin-dependent protein kinase type 1 (Homo sapiens), sequence (Q14012 whole entry, looked up): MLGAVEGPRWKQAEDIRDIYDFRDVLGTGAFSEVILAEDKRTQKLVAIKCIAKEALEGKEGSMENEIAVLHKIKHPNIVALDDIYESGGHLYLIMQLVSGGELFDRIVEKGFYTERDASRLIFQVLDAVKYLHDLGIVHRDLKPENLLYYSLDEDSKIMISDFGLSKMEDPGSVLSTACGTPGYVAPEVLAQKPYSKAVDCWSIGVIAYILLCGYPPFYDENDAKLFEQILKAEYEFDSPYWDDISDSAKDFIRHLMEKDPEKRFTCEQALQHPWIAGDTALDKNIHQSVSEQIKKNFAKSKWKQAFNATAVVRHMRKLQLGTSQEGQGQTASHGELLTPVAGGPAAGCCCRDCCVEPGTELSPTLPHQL

BDNF/NT-3 growth factors receptor (Homo sapiens), sequence (Q16620 32-822 limits assumed): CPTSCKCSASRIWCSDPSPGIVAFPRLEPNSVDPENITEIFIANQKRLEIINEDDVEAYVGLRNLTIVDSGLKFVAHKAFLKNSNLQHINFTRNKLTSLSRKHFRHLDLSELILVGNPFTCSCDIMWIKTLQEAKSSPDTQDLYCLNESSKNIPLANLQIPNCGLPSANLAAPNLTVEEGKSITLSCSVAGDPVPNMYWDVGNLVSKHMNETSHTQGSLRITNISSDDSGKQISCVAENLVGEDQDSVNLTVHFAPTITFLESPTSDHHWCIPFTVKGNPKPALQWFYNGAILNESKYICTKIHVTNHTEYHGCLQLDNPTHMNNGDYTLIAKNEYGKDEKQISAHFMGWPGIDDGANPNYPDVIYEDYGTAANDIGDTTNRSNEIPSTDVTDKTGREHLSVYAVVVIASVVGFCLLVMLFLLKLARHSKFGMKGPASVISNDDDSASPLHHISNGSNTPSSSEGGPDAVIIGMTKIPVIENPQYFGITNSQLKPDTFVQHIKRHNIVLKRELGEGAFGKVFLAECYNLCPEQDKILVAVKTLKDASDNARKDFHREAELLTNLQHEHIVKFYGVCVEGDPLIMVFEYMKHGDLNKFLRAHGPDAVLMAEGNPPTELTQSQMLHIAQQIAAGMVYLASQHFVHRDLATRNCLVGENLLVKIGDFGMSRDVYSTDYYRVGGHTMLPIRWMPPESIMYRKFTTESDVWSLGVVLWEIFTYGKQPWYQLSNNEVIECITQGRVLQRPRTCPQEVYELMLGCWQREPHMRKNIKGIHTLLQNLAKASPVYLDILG
Protein-tyrosine kinase 6 (Homo sapiens), sequence (Q13882 whole entry, looked up): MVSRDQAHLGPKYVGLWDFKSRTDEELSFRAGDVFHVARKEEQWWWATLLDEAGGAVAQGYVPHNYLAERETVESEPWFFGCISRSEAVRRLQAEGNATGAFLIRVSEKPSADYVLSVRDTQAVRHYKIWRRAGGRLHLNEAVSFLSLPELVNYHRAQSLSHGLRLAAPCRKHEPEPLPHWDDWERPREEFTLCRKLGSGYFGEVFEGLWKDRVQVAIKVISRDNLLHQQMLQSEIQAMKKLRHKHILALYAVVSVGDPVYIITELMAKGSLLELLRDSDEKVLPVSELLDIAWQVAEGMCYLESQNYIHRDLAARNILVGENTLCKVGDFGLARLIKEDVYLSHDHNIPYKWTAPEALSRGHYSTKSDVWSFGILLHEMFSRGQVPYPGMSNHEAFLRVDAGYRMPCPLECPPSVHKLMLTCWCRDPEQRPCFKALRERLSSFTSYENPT
Serine/threonine-protein kinase ATR (Homo sapiens), sequence (Q13535 whole entry, looked up): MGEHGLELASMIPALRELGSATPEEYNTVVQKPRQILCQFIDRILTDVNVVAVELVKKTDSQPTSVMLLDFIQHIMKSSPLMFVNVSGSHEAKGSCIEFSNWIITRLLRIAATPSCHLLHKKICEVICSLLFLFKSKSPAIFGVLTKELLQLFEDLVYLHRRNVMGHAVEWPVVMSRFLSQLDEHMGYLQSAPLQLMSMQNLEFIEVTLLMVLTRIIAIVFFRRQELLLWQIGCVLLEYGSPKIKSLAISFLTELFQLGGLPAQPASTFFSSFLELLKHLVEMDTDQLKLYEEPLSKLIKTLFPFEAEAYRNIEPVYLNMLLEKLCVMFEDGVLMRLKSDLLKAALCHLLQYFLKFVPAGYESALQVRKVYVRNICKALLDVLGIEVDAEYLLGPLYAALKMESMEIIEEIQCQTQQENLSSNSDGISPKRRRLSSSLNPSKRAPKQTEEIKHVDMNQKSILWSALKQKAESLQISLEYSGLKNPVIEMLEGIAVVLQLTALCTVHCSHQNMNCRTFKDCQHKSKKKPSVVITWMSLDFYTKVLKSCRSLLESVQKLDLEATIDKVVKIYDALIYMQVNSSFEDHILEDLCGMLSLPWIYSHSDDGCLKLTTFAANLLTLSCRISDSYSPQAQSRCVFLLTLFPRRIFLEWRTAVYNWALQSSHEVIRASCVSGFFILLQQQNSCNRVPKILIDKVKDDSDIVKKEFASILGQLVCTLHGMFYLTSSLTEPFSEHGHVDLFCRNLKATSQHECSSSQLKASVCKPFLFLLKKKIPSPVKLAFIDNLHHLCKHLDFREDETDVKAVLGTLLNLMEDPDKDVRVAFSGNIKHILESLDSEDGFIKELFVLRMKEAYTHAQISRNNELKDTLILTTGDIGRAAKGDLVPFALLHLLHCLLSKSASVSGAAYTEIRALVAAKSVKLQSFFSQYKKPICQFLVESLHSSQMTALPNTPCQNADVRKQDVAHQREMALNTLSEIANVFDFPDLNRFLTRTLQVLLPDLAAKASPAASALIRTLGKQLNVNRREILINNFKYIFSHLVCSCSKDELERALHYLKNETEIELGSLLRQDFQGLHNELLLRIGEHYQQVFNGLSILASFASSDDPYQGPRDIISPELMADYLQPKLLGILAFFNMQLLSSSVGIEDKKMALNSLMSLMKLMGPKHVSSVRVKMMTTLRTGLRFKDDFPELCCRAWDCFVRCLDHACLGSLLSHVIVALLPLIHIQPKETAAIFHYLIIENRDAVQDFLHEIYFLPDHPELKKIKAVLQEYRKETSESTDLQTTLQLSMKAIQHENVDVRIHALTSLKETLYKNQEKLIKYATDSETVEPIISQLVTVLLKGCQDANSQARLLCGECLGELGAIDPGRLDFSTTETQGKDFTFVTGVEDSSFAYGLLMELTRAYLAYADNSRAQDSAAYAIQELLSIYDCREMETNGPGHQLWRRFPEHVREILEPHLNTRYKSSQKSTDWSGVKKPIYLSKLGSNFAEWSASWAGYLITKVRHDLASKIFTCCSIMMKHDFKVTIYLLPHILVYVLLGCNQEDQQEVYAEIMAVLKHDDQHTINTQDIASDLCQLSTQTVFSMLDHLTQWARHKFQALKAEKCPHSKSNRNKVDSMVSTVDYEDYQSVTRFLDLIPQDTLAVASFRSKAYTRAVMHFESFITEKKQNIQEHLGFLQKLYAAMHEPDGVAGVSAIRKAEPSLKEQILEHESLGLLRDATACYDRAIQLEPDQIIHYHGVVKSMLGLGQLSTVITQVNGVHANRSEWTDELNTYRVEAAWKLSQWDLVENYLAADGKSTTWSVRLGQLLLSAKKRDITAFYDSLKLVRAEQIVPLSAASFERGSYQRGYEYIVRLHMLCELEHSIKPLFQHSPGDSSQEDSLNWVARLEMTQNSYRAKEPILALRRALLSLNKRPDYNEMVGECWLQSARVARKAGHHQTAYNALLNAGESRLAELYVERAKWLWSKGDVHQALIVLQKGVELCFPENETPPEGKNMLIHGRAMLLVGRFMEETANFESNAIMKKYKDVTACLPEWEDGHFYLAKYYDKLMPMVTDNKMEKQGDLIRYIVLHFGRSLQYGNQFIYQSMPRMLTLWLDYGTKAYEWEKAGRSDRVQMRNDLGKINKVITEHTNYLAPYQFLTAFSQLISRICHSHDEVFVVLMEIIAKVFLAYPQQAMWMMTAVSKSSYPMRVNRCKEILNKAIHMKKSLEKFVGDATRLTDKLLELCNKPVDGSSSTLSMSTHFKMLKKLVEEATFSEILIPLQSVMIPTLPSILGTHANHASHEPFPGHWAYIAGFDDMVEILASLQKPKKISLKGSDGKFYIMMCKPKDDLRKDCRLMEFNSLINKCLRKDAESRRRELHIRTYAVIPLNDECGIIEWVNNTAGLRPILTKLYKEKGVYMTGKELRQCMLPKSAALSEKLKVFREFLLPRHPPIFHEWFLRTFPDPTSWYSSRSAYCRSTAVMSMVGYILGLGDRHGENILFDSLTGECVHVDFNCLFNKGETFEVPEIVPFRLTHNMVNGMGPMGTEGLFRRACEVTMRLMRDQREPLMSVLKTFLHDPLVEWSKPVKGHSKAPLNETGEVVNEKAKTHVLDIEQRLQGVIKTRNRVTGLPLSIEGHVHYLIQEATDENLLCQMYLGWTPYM

As a reminder, the inhibition is the relative decrease from the control value, in per cent. With `O=C(N[C@@H](C1CC1)C(F)(F)F)c1cc(-c2cnn3cc(-c4ccc(F)cc4)cnc23)cs1`, the inhibition in assay [1] was 0%. For the same compound, in assay [2], the fold change (FC) was determined as 0.07.
In the case of `CNC(=O)c1ccccc1Oc1nc(Nc2cc(OC)c(OC)c(OC)c2)ncc1Br`, the inhibition in assay [3] came out at 48%.
Consider `CC(C)[C@H](NC(=O)c1cc(-c2cnn3cc(-c4ccc(OCCN5CCCCC5)cc4)cnc23)cs1)C(F)(F)F`, for which the inhibition in assay [4] amounted to 13%; in assay [5], 0%; in assay [6], 8%; in assay [7] it was 7%.
